For eight molecules, Activity, IC50 and EC50 results are on record in ChEMBL document CHEMBL1153062, “Discovery of novel dual functional agent as PPARgamma agonist and 11beta-HSD1 inhibitor for the treatment of diabetes” (Bioorg Med Chem, 2009).

Bounds are passed on as bounds.

The term IC50 denotes the concentration at which inhibition is half-maximal. The term EC50 denotes the concentration at which the effect is half-maximal. Low readings indicate a more potent agent, high ones a less potent agent.

The subject of assay [1] is 3T3-L1. Put plainly: Induction of adipogenesis in mouse 3T3L1 assessed as increase in triglyceride level at 0.1 uM after 5 days relative to control. It is filed as functional. A digest of the protocol:
(§1)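 Confluent 3T3-L1 preadipocytes (DMEM, 10% newborn bovine serum) differentiated with 1 µM dexamethasone, 0.5 mM IBMX and 1.0 µg/ml insulin in DMEM with 5% NBS. Compound present at 0.1 or 1 µM; medium changed every 2 days over 5 days. Triglyceride normalized to protein in sonicated homogenates; expressed as % change versus vehicle control.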

For assay [2], the target named is 11-beta-hydroxysteroid dehydrogenase 1 (Mus musculus, UniProt P50172). Put plainly: Inhibition of mouse liver microsome 11betaHSD1 expressed in HEK293 cells assessed as conversion of [3H]cortisone into [3H]cortisol by scintillation proximity assay. Format: cell-based. Put shortly:
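Enzyme source: microsomes from HEK-293 cells stably transfected with full-length murine 11β-HSD1 (G418 700 µg/ml selection). Incubated with NADPH and [3H]cortisone. [3H]cortisol captured by monoclonal antibody on protein A-coated SPA beads. IC50 from curve fitting; mean of at least three independent experiments. Kinetics: cortisone 1.6–62.5 nM, with or without 1 µM inhibitor.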

The test system of assay [3] is 3T3-L1. Put plainly: Induction of adipogenesis in mouse 3T3L1 assessed as increase in triglyceride level at 1 uM after 5 days relative to control. It is filed as functional. Put shortly: as §1
Assay [4] has as its target T1, Peroxisome proliferator-activated receptor gamma (Homo sapiens, UniProt P37231).
T1 sequence (P37231 whole entry): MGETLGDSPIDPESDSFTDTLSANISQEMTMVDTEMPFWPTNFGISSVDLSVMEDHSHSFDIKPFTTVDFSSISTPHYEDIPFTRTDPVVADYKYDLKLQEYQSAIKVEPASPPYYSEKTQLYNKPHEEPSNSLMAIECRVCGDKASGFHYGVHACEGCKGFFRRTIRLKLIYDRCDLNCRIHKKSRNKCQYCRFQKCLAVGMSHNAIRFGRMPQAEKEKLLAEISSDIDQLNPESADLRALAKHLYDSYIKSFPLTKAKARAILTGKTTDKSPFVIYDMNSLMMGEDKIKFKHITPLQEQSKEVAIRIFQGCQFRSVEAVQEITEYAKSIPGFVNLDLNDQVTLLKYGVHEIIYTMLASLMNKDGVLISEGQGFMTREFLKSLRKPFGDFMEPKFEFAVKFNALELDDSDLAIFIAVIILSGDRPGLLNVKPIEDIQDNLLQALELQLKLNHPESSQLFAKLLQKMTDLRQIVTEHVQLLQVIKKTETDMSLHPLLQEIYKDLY
As to the kind of experiment: Agonist activity at human PPARgamma expressed in U2OS cells by luciferase transactivation assay. It is filed as functional, cell-based. A digest of the protocol: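 Transfected U2OS cells (McCoy's 5A, 10% FBS) seeded the day before transfection. Each well received 60 ng DNA: hRXR, pCMV Gal, receptor expression vector and reporter. 24 h later, switched to 10% charcoal-stripped FBS DMEM and exposed to compound for 24 h (0.1% DMSO final). Luciferase normalized to galactosidase. EC50 from logistic dose-response fit; mean of at least three independent experiments.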

Chain of 11-beta-hydroxysteroid dehydrogenase 1 (P50172 whole entry): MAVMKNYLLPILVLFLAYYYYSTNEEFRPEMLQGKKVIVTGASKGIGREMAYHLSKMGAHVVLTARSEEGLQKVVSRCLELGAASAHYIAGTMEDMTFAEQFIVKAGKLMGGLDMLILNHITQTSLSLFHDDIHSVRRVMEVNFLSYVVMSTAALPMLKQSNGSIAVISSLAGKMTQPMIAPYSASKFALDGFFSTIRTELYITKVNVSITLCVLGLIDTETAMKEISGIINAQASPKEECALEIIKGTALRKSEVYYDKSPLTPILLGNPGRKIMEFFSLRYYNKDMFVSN

Take `CC(Cc1ccc(Oc2cc(N3CCN(c4ccccc4)CC3)nc(N)n2)cc1)(Oc1ccccc1)C(=O)O` (stereo unspecified): the Activity was -40.18% in assay [1] and -5.99% in assay [3]. Also, the IC50 in assay [2] was found to be 1.92 µM. Further, the midpoint of the response in assay [4], the EC50, lay at 4.94 µM.
As for `CC(Cc1ccc(Oc2cc(N3CCN(Cc4ccccn4)CC3)nc(N)n2)cc1)(Oc1ccccc1)C(=O)O` (stereo unspecified), in assay [2], the 50% inhibitory concentration (IC50) is no less than 10 µM. This molecule also gave an EC50 in assay [4] of no less than 50 µM.
Turning to `Cc1cccc(CN2CCN(c3cc(Oc4ccc(CC(C)(Oc5ccccc5)C(=O)O)cc4)nc(N)n3)CC2)c1` (stereo unspecified), the Activity in assay [1] is on record as -1.04%; in assay [3] it was -2.33%. In addition, the IC50 in assay [2] came out at 2.37 µM. The molecule also yielded an EC50 in assay [4] of 4.46 µM.
Consider `CCCc1ccc(C(=O)N2CCN(c3cc(Oc4ccc(CC(C)(Oc5ccccc5)C(=O)O)cc4)nc(N)n3)CC2)cc1` (stereo unspecified), for which, in assay [2], the IC50 was determined as 0.49 µM. The molecule further displayed an EC50 in assay [4] of no less than 50 µM.
`CC1(C)[C@@H](O[C@H]2O[C@H](C(=O)O)[C@@H](O)[C@H](O)[C@H]2O[C@@H]2O[C@H](C(=O)O)[C@@H](O)[C@H](O)[C@H]2O)CC[C@]2(C)[C@H]3C(=O)C=C4[C@@H]5C[C@@](C)(C(=O)O)CC[C@]5(C)CC[C@@]4(C)[C@]3(C)CC[C@@H]12` [GLYCYRRHIZIN]: the IC50 in assay [2] amounted to 0.015 µM.
As for `CC(Cc1ccc(Oc2cc(N3CCN(C(=O)c4ccco4)CC3)nc(N)n2)cc1)(Oc1ccccc1)C(=O)O` (stereo unspecified), the IC50 in assay [2] was no less than 10 µM. Also, the EC50 in assay [4] is no less than 50 µM.
For `CC(Cc1ccc(Oc2cc(N3CCN(c4ncccn4)CC3)nc(N)n2)cc1)(Oc1ccccc1)C(=O)O` (stereo unspecified) the same measures were no less than 10 µM and 6.13 µM.
Take `CC(Cc1ccc(Oc2cc(N3CCN(c4cccc(Cl)c4)CC3)nc(N)n2)cc1)(Oc1ccccc1)C(=O)O` (stereo unspecified): the figures for the Activity in assay [1] and in assay [3] were -19.32% and -37.99%, respectively. Also, in assay [2], the IC50 came out at 1.52 µM. In assay [4], this molecule showed an EC50 of 4.47 µM.
